Measurements reported in ChEMBL document CHEMBL1145109, “Discovery of 4-benzoyl-1-[(4-methoxy-1H- pyrrolo[2,3-b]pyridin-3-yl)oxoacetyl]-2- (R)-methylpiperazine (BMS-378806): a novel HIV-1 attachment inhibitor that interferes with CD4-gp120 interactions” (J Med Chem, 2003).
pEC50: −log10 of the molar value.

How the values were obtained:
[1] = Inhibitory activity of compound against NL4-3 (T) tropic virus that utilizes the CXCR-4 co-receptor was determined; format: functional, nl4-3 tropic virus
[2] = Inhibitory activity of compound against LAI (T) tropic virus that utilizes the CXCR-4 co-receptor was determined; format: functional
[3] = test system: Human immunodeficiency virus 1; experiment: Inhibitory activity of compound against BAl (M) Macrophage tropic virus that utilizes the CCR5 co-receptor was determined; format: functional, organism-based; settings: Human immunodeficiency virus 1, CCR5
[4] = The maximum plasma concentration of compound after peroral administration of 5(mg/kg) polyethelene glycol in rat was determined; format: ADME, organism-based; set-up: dose 5 mg/kg, route oral; settings: po
How it was run: (§1)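 Given to rat, dog and cynomolgus monkey as a solution in poly(ethylene glycol) 400/ethanol (90:10 v/v), by intravenous and oral (po) dosing. The iv/po dose pairs in mg/kg were 5/5 or 1/5 in rat and 2/10 or 0.67/3.4 in dog and monkey. Plasma sampling gave Fpo (%), oral Cmax (µM), CLtot (mL/min/kg) and Vss (L/kg).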

[5] = test system: Human immunodeficiency virus 1; experiment: Inhibitory activity of compound against TLAV (dual) virus that utilizes both CXR4 and CCR5 co-receptor virus was determined; format: functional, organism-based; settings: Human immunodeficiency virus 1, TLAV
[6] = test system: Human immunodeficiency virus 1; experiment: Cytotoxicity activity of compound against BAl (M) Macrophage tropic virus that utilizes the CCR5 virus was determined; format: functional; settings: Human immunodeficiency virus 1, CCR5
How it was run: (§2)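 CC50 in µM, measured as cytotoxicity toward the host cells used for the antiviral assays, either MT-2 or PM1 cells.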

[7] = test system: Human immunodeficiency virus 1; experiment: Inhibitory activity of compound in MT-2 cells against JRFL (M) Macrophage tropic virus that utilizes the CCR5 was determined; format: functional, organism-based
[8] = The volume of distribution of compound was determined in monkey; format: ADME, organism-based; settings: simiiformes, in vivo; read-out: Vss; how it was run: as §1
[9] = Oral bioavailability after peroral administration of 5(mg/kg) polyethelene glycol in rat was determined; format: ADME, organism-based; settings: in vivo; how it was run: as §1
[10] = The volume of distribution of compound a was determined in dog; format: ADME, organism-based, Canis lupus familiaris; settings: in vivo, read-out: Vss; how it was run: as §1
[11] = test system: Human immunodeficiency virus 1; experiment: Cytotoxicity activity of compound against TLAV (dual) virus that utilizes both CXR4 and CCR5 co-receptor virus was determined; format: functional; settings: Human immunodeficiency virus 1, TLAV; how it was run: as §2
[12] = Oral bioavailability after paroral administration of 10 (mg/kg) polyethelene glycol in dog was determined; format: ADME, organism-based, Canis lupus familiaris; settings: in vivo; how it was run: as §1
[13] = test system: Human immunodeficiency virus 1; experiment: Inhibitory activity of compound against SF-2 (T) tropic virus that utilizes the CXCR-4 co-receptor was determined; format: functional, organism-based, sf-2 tropic virus
[14] = Oral bioavailability after paroral administration of 10 (mg/kg) polyethelene glycol in monkey was determined; format: ADME, organism-based; settings: primates, in vivo; how it was run: as §1
[15] = The total clearance time in dog was determined; format: ADME, organism-based, Canis lupus familiaris; settings: in vivo, read-out: CLtotal; how it was run: as §1
[16] = The maximum plasma concentration of compound after paroral administration of 10 (mg/kg) polyethelene glycol in monkey was determined; format: ADME, organism-based; set-up: dose 10 mg/kg, route oral; settings: simiiformes, po; how it was run: as §1
[17] = The volume of distribution of compound was determined in rat; format: ADME, organism-based; settings: in vivo, read-out: Vss; how it was run: as §1
[18] = The total clearance time in rat was determined; format: ADME, organism-based; settings: in vivo, read-out: CLtotal; how it was run: as §1
[19] = The total clearance time in monkey was determined; format: ADME, organism-based; settings: simiiformes, in vivo; read-out: CLtotal; how it was run: as §1
[20] = The maximum plasma concentration of compound after paroral administration of 10 (mg/kg) polyethelene glycol in dog was determined; format: ADME, organism-based, Canis lupus familiaris; set-up: dose 10 mg/kg, route oral; settings: po; how it was run: as §1
[21] = Cytotoxicity activity of compound in MT-2 cells against LAI (T) tropic virus that utilizes the CXCR-4 co-receptor virus was determined; format: functional; settings: MT2; how it was run: as §2
[22] = test system: Human immunodeficiency virus 1; experiment: Cytotoxicity activity of compound in PM1 cells against BAl (M) Macrophage tropic virus that utilizes the CCR5 virus was determined; format: functional; settings: Human immunodeficiency virus 1, PM1; how it was run: as §2
[23] = test system: Human immunodeficiency virus 1; experiment: Inhibitory activity of compound against SF-162 (M) Macrophage tropic virus that utilizes the CCR5 was determined; format: functional, organism-based, sf-162 macrophage tropic virus; settings: Human immunodeficiency virus 1, CCR5
[24] = test system: Human immunodeficiency virus 1; experiment: Cytotoxicity activity of compound in MT-2 cells against TLAV (dual) virus that utilizes both CXR4 and CCR5 co-receptor virus was determined; format: functional; settings: Human immunodeficiency virus 1, TLAV, MT2; how it was run: as §2
[25] = Oral bioavailability after paroral administration of 3.4(mg/kg) polyethelene glycol in dog was determined; format: ADME, organism-based, Canis lupus familiaris; settings: in vivo
How it was run: (§3)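 Oral dosing as a solution in PEG 400/ethanol (90:10 v/v). Separate iv arms were used for comparison: rat 1 mg/kg iv vs 5 mg/kg po, dog and cynomolgus monkey 0.67 mg/kg iv vs 3.4 mg/kg po. Oral bioavailability (Fpo, %) was derived from plasma exposure after oral relative to intravenous dosing.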

[26] = Oral bioavailability after paroral administration of 3.4(mg/kg) polyethelene glycol in monkey was determined; format: ADME, organism-based; settings: primates, in vivo; how it was run: as §3
[27] = The maximum plasma concentration of compound after paroral administration of 5(mg/kg) polyethelene glycol in rat was determined; format: ADME, organism-based; set-up: dose 5 mg/kg, route oral; settings: po; how it was run: as §1
[28] = The maximum plasma concentration of compound after paroral administration of 3.4(mg/kg) polyethelene glycol in dog was determined; format: ADME, organism-based, Canis lupus familiaris; set-up: dose 3.4 mg/kg, route oral; settings: po; how it was run: as §1
[29] = test system: Human immunodeficiency virus 1; experiment: Inhibitory activity of compound against JRFL (M) Macrophage tropic virus that utilizes the CCR5 was determined; format: functional, organism-based; settings: Human immunodeficiency virus 1, CCR5
[30] = The volume of distribution of compound against rat was determined; format: ADME, organism-based; settings: in vivo, read-out: Vss; how it was run: as §1
[31] = The maximum plasma concentration of compound after paroral administration of 3.4(mg/kg) polyethelene glycol in monkey was determined; format: ADME, organism-based; set-up: dose 3.4 mg/kg, route oral; settings: simiiformes, po; how it was run: as §1
[32] = Oral bioavailability after paroral administration of 5(mg/kg) polyethelene glycol in rat was determined; format: ADME, organism-based; settings: in vivo; how it was run: as §3
[33] = The volume of distribution of compound was determined in dog; format: ADME, organism-based, Canis lupus familiaris; settings: in vivo, read-out: Vss; how it was run: as §1

O=C(C(=O)N1CCN(C(=O)c2ccccc2)CC1)c1c[nH]c2cccc(F)c12
pEC50 [1]: 7.51
pEC50 [2]: 8.53
pEC50 [3]: 7.74
Cmax [4]: 0.15 µM
pEC50 [5]: 7.87
CC50 [6]: 52500 nM
pEC50 [7]: 8.62
Vd [8]: 0.24 L/kg
bioavailability [9]: 9.4%
Vd [10]: 1.8 L/kg
CC50 [11]: 146000 nM
bioavailability [12]: 100%
pEC50 [13]: 7.20
bioavailability [14]: 100%
clearance [15]: 2.4 mL/min/kg
Cmax [16]: 34 µM
Vd [17]: 0.99 L/kg
clearance [18]: 48 mL/min/kg
clearance [19]: 3.1 mL/min/kg
Cmax [20]: 18 µM
CC50 [21]: 146000 nM

O=C(C(=O)N1CCN(C(=O)c2ccccc2)CC1)c1c[nH]c2ccccc12
pEC50 [1]: 5.29
pEC50 [2]: 7.07
pEC50 [3]: 4.54
pEC50 [5]: 6.83
CC50 [22]: > 200000 nM
pEC50 [23]: 6.64
CC50 [24]: 145000 nM
pEC50 [13]: 5.99
CC50 [21]: 145000 nM

COc1ccnc2[nH]cc(C(=O)C(=O)N3CCN(C(=O)c4ccccc4)C[C@H]3C)c12
pEC50 [1]: 8.53
bioavailability [25]: 77%
pEC50 [2]: 8.57
bioavailability [26]: 24%
pEC50 [3]: 7.81
Cmax [27]: 0.22 µM
pEC50 [5]: 9.07
CC50 [22]: > 300000 nM
pEC50 [23]: 8.46
CC50 [24]: > 300000 nM
Cmax [28]: 7.4 µM
pEC50 [29]: 8.83
Vd [8]: 0.39 L/kg
Vd [30]: 0.56 L/kg
pEC50 [13]: 7.58
clearance [15]: 5.2 mL/min/kg
Cmax [31]: 0.51 µM
clearance [18]: 32 mL/min/kg
clearance [19]: 10 mL/min/kg
CC50 [21]: > 300000 nM
bioavailability [32]: 19%
Vd [33]: 0.47 L/kg
